Measured values taken from ChEMBL document CHEMBL4818983, “Structure-activity relationship and hypoglycemic activity of tricyclic matrines with advantage of treating diabetic nephropathy” (Eur J Med Chem, 2020).
Active and inactive are the calls of the source. The rule behind the calls is not given here.

Experiments:
Mus musculus [1] = assay: Antidiabetic activity in KK-Ay mouse assessed as effect on BUN level at 50 mg/kg, po for 24 hrs by ELISA (reference value: 12.8 +/- 2.97 mM); assay type: functional
[2] = Effect on high fat diet-fed KK-Ay mouse model of obesity and diabetes assessed as water intake at 50 mg/kg, po (reference value: 21.2 +/- 4.17 ml/day); assay type: ADME, organism-based; conditions: in vivo
Procedure, shortened: (§1)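 KK-Ay mice on lipogenic diet, with C57BL/6J mice as normal controls, dosed orally at 50 or 100 mg/kg (test) or 5 mg/kg (RGZ). Food intake (g/day), water intake (mL/day) and body weight recorded before and after treatment; body weight gain calculated. Mean±SD, 8-9 mice per group.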

L6 [3] = assay: Increase in glucose consumption in rat L6 cells at 10 to 40 uM measured after 24 hrs; assay type: functional, cell-based; conditions: dose 10-40 µM
Procedure, shortened: (§2)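 L6 myotubes treated with DMSO, compound or RGZ (20 μM) at the indicated concentrations for 24 h. Culture supernatants assayed for glucose consumption and lactate release; lysed cells assayed for ATP, normalized to protein. Mean ± SD of 3 independent experiments vs DMSO.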

Mus musculus [4] = assay: Antidiabetic activity in KK-Ay mouse assessed as effect on AGE level at 50 mg/kg, po for 24 hrs by ELISA (Rvb 2.85 +/- 0.92 ug/ml); assay type: functional
HepG2 = assay: Increase in glucose consumption in human HepG2 cells assessed as Gx/GDMSO ratio at 25 uM by glucose oxidase assay; assay type: functional
Procedure, shortened: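 HepG2 glucose consumption screen. Test compounds at 25 μM, metformin at 5 mM. Activity expressed as ratio of glucose consumption to DMSO-treated cells (Gx/G_DMSO).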

Mus musculus [5] = assay: Antidiabetic activity in KK-Ay mouse assessed as effect on insulin level at 50 mg/kg, […] by ELISA (reference value: 226 +/- 15.5 mU/l); assay type: functional
Mus musculus [6] = organism: Mus musculus; assay: Anti-diabetic activity in high fat diet-fed C57BL/6J mouse model of obesity and diabetes assessed as reduction in urine glucose level measured after 24 hrs; assay type: functional, organism-based
Procedure, shortened: (§3)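 Before study end, 24-h urine collected from C57BL/6J controls and KK-Ay mice (untreated, oral 50 or 100 mg/kg compound, or 5 mg/kg rosiglitazone). Volume, glucose, total protein and microalbumin measured by kits. Mean ± SD, 8-9 mice per group, vs C57BL/6J or untreated KK-Ay.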

Mus musculus [7] = assay: Antidiabetic activity in KK-Ay mouse assessed as effect on HOMA-IR level at 100 mg/kg, […] by ELISA (reference value: 137 +/- 18.4); assay type: functional
[8] = Cytotoxicity against human HepG2 cells after 24 hrs by MTT assay; assay type: cell-based
Procedure, shortened: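 HepG2 cells exposed to compound; cell growth measured; CC50 derived from the concentration–growth relationship.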

Mus musculus [9] = assay: Anti-diabetic activity in high fat diet-fed KK-Ay mouse model of obesity and diabetes assessed as reduction in total protein level in urine at 50 to 100 mg/kg, po measured after 24 hrs; assay type: functional, organism-based; conditions: dose 50-100 mg/kg; procedure, shortened: as §3
[10] = Effect on high fat diet-fed C57BL/6J mouse model of obesity and diabetes assessed as food intake; conditions: in vivo
Mus musculus [11] = organism: Mus musculus; assay: Anti-diabetic activity in high fat diet-fed C57BL/6J mouse model of obesity and diabetes assessed as decrease in microalbumin level in urine measured after 24 hrs; assay type: functional, organism-based; procedure, shortened: as §3
Mus musculus [12] = assay: Antidiabetic activity in KK-Ay mouse assessed as effect on HOMA-IR level at 50 mg/kg, […] by ELISA (reference value: 137 +/- 18.4); assay type: functional
[13] = Acute toxicity in po dosed Kunming mouse administered as single dose measured for 7 days; assay type: organism-based; conditions: in vivo, time 7 day
Procedure, shortened: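 Kunming mice each received one oral dose at 250, 500, 750 or 1000 mg·kg^-1 and were closely monitored for 7 days. The median lethal dose (LD50) was estimated from this single-dose experiment.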

Mus musculus [14] = organism: Mus musculus; assay: Anti-diabetic activity in high fat diet-fed C57BL/6J mouse model of obesity and diabetes assessed as […] in total protein level in urine measured after 24 hrs; assay type: functional, organism-based; procedure, shortened: as §3
[15] = Effect on high fat diet-fed KK-Ay mouse model of obesity and diabetes assessed as total body weight gain at 50 mg/kg, po (reference value: 43.5 +/- 5.24 g); assay type: ADME, organism-based; conditions: in vivo; procedure, shortened: as §1
L6 [16] = assay: Induction of glycolysis in rat L6 cells assessed as reduction in cellular ATP production at 10 to 40 uM measured after 24 hrs; assay type: functional, cell-based; conditions: dose 10-40 µM; procedure, shortened: as §2
Mus musculus [17] = assay: Antidiabetic activity in KK-Ay mouse assessed as effect on serum Creatinine level at 50 mg/kg, po for 24 hrs by ELISA (reference value: 124 +/- 35.1 uM); assay type: functional
Mus musculus [18] = assay: Anti-diabetic activity in high fat diet-fed KK-Ay mouse model of obesity and diabetes assessed as improved pathological changes in pancreas at 50 to 100 mg/kg, po by hematoxylin and eosin staining based histopathological analysis; assay type: functional, organism-based; conditions: dose 50-100 mg/kg
Procedure, shortened: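 Mice sacrificed at study end, with KK-Ay given 50 or 100 mg/kg compound or 5 mg/kg rosiglitazone orally and C57BL/6J as normal controls. Kidney and pancreas sections H&E stained, imaged at 200×, pathological changes scored. Mean ± SD of 8-9 mice per group.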

Mus musculus [19] = assay: Antidiabetic activity in KK-Ay mouse assessed as reduction in fasting blood glucose level at 100 mg/kg, po for 50 days by glucose oxidase method (reference value: 13.3 +/- 2.85 mM); assay type: functional; conditions: time 50 day
Procedure, shortened: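 Lipogenic-diet KK-Ay mice given 50 or 100 mg/kg compound or 5 mg/kg rosiglitazone orally for 50 days, C57BL/6J as normal controls. Fasting blood glucose, glycosylated haemoglobin, AGE, insulin, HOMA-IR, cholesterol, LDL-c, TG, serum creatinine and BUN determined. Mean ± SD, 8-9 mice per group.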

[20] = Acute toxicity in Kunming mouse assessed as effect on blood GOT level at 250 to 1000 mg/kg, po administered as single dose measured for 7 days; assay type: organism-based; conditions: in vivo, 168 h, dose 250-1000 mg/kg, time 7 day
Procedure, shortened: (§4)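 Kunming mice each received one oral dose at 250, 500, 750 or 1000 mg·kg^-1 and were closely monitored for 7 days. At the end, blood was sampled and GOT, GPT, BUN and CRE were measured […] as liver and kidney function markers.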

Mus musculus [21] = assay: Antidiabetic activity in KK-Ay mouse assessed as effect on Triglycerides level at 100 mg/kg, […] by ELISA (reference value: 4.01 +/- 1.83 mM); assay type: functional
Mus musculus [22] = assay: Antidiabetic activity in KK-Ay mouse assessed as effect on Triglycerides level at 50 mg/kg, […] by ELISA (reference value: 4.01 +/- 1.83 mM); assay type: functional
[23] = Acute toxicity in Kunming mouse assessed as effect on blood CRE level at 250 to 1000 mg/kg, po administered as single dose measured for 7 days; assay type: organism-based; conditions: in vivo, 168 h, dose 250-1000 mg/kg, time 7 day; procedure, shortened: as §4

## CCCC[C@@H]1[C@H]2CCCN3CCC[C@@H](CN1S(=O)(=O)c1ccc(C(F)(F)F)cc1)[C@@H]23
Mus musculus [1]
  Activity: 12.7 mM
[2]
  Activity: 13.8 mL/day
L6 [3]
  Activity: Dose-Dependent Effect
Mus musculus [4]
  Activity: 1.59 µg/mL
HepG2
  Ratio: 1.49
Mus musculus [5]
  Activity: 177 mU/L
Mus musculus [6]
  Activity: Active
Mus musculus [7]
  Activity: 46.5
[8]
  CC50 at 24 h: 642 µM
Mus musculus [9]
  Activity: Active
[10]
  Activity: 4.29 g/day
Mus musculus [11]
  Activity: inactive
Mus musculus [12]
  Activity: 74.3
[13]
  LD50 at 168 h: 1000 mg/kg
Mus musculus [14]
  Activity: inactive
[15]
  Activity: 3.52 g
L6 [16]
  Activity: Active
Mus musculus [17]
  Activity: 88.8 µM
Mus musculus [18]
  Activity: Active
Mus musculus [19]
  Activity: 8.18 mM
[20]
  Activity: Non-Toxic
Mus musculus [21]
  Activity: 2.39 mM
Mus musculus [22]
  Activity: 2.89 mM
[23]
  Activity: Non-Toxic
